Source: PMC8486320 (Journal of medicinal chemistry, 2021)
Where no end group is shown, it is not given here. The star is where a group is joined. Crotonyl(E) = C/C=C/C(=O)*

Key:
ENL YEATS domain [1] = target: T1, ENL YEATS domain (Homo sapiens, UniProt Q03111); assay: AlphaScreen assay, His-ENL YEATS / biotin-H3K9ac interaction; format: binding; settings: SAR comparison with 11 or 6
T1 sequence (Q03111 1-145): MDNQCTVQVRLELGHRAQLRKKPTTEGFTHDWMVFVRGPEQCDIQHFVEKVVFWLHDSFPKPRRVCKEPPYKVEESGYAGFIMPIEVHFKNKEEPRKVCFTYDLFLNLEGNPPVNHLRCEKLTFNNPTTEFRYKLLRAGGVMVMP

YEATS2 = target: T2, YEATS2 (Homo sapiens, UniProt Q9ULM3); assay: Competitive peptide pulldown, YEATS2 with H3K27cr; format: binding; settings: 20 μM compound
T2 sequence (Q9ULM3 201-332): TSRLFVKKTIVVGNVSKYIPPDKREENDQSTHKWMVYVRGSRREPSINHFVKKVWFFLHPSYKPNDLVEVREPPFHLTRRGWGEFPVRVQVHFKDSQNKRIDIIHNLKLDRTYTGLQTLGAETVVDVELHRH

ENL = target: T3, ENL (Homo sapiens, UniProt Q03111); assay: Competitive peptide pulldown, ENL with H3K9ac; format: binding
T3 sequence (Q03111 1-145): T1 sequence (Q03111 1-145)

AF9 = target: T4, AF9 (Homo sapiens, UniProt P42568); assay: Competitive peptide pulldown, AF9 with H3K9ac; format: binding; settings: 20 μM compound
T4 sequence (P42568 1-145): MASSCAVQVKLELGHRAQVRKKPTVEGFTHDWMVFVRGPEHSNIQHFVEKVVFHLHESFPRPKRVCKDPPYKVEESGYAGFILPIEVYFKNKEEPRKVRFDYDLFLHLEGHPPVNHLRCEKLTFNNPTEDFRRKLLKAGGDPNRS

GAS41 [2] = target: T5, GAS41 (Homo sapiens, UniProt O95619); assay: Competitive peptide pulldown, GAS41 with H3K27ac; format: binding; settings: 20 μM compound
T5 sequence (O95619 whole entry, the tested form may be a part): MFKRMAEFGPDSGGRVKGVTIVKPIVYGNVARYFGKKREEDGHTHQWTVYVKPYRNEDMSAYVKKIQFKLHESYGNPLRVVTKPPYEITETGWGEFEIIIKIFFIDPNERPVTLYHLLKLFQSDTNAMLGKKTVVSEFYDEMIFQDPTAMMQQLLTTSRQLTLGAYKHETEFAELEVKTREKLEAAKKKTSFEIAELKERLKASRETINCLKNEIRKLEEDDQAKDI

YEATS2 YEATS domain = target: T6, YEATS2 YEATS domain (Homo sapiens, UniProt Q9ULM3); assay: AlphaScreen assay, YEATS2 YEATS / H3K27cr peptide; format: binding
T6 sequence (Q9ULM3 201-332): T2 sequence (Q9ULM3 201-332)

GAS41 YEATS domain = GAS41 YEATS domain (Homo sapiens, UniProt O95619); assay: AlphaScreen assay, GAS41 YEATS / H3K27ac peptide; format: binding
GAS41 YEATS domain, sequence (O95619 whole entry, the tested form may be a part): as above

ENL YEATS domain [3] = target: T7, ENL YEATS domain (Homo sapiens, UniProt Q03111); assay: 1H,15N HSQC NMR titration of ENL YEATS domain; format: binding; settings: 15N-labelled His-ENL, ligand titrated
T7 sequence (Q03111 1-148): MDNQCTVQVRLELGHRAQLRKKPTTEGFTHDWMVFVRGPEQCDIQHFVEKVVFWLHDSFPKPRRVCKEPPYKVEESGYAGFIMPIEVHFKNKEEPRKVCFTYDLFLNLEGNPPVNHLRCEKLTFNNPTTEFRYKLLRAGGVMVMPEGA
Procedure, shortened: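 15N-labelled YEATS domain was expressed in E. coli Rosetta-2 (DE3) pLysS in NH4Cl minimal medium (0.5 mM IPTG, 18 h, 16 °C) and purified by Ni-NTA then size exclusion. 1H,15N HSQC spectra were recorded at 298 K, 600 MHz, on 0.2 mM protein in 25–50 mM Tris-HCl pH 7.5, 150 mM NaCl, 0.2 mM TCEP, 10% D2O. Test compound or H3K27cr peptide (aa 22–31) was added stepwise at set protein:ligand molar ratios.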

U2OS cells = assay: Cell growth inhibition assay; format: cell-based, human; settings: even at 50 μM, ENL-independent cell line
MV4;11 cells [4] = assay: Combinatorial treatment of compound 7 and JQ1, MV4; format: cell-based, human; settings: 7 0 to 20 μM, JQ1 0–200 nM, Combenefit
Procedure, shortened: (§1)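 Leukaemia cells kept in RPMI-1640 with 10% FBS were given DMSO, test compound, JQ1, or the two combined at a concentration matrix for 6 days. Viability was read by CellTiter-Glo luminescence as % surviving relative to DMSO. Drug interaction was scored as synergy using Combenefit.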

MOLM13 cells = assay: Combinatorial treatment of compound 7 and JQ1, MOLM13; format: cell-based, human; settings: 7 0 to 20 μM, JQ1 0–200 nM, Combenefit
Procedure, shortened: as §1

AF9 proteins = target: T8, AF9 proteins (Homo sapiens, UniProt P42568); assay: Cellular thermal shift assay; format: cell-based; settings: HeLa cells, 20 μM, 5 h
T8 sequence (P42568 1-568): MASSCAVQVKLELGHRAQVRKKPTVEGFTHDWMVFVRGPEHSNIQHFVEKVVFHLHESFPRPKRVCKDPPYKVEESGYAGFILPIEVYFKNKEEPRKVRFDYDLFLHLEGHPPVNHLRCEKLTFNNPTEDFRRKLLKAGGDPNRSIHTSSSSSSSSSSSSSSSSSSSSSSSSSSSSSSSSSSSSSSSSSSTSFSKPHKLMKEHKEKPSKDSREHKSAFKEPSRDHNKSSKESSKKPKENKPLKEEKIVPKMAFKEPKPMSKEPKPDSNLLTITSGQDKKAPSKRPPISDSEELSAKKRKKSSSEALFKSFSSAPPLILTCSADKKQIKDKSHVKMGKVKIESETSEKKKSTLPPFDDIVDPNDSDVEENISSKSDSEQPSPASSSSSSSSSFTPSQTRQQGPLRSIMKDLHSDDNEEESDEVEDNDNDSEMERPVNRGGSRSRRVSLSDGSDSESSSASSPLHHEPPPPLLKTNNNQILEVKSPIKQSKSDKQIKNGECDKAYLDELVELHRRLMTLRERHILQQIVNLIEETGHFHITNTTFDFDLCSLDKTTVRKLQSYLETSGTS
Procedure, shortened: (§2)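 Cells were incubated with 20 µM test compound for 5 h, washed three times in PBS and resuspended in PBS with protease inhibitors (about 3 million cells per aliquot). Aliquots were heated 3 min at the indicated temperatures, then held 2 min at room temperature. Cells were lysed with NP40/glycerol/DTT buffer plus three liquid-nitrogen/37 °C freeze-thaw cycles, and cleared at 13,000 rpm, 4 °C, 10 min. Soluble protein was read by western blot.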

Caco-2 cell monolayers = assay: Caco-2 cell permeability assay; format: in vitro ADME; settings: 10 μM, 2 hours, A-B direction
Procedure, shortened: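 Flux was measured across polarised Caco-2 monolayers in triplicate, with ranitidine, talinolol and warfarin as controls. Apparent permeability (Papp) was calculated for the apical-to-basolateral direction.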

HOXA9 gene expression = assay: qRT-PCR of HOXA9 gene expression in MOLM13 cells; format: cell-based, human
Procedure, shortened: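 MOLM13 cells were treated with test compound or DMSO. Total RNA was extracted and reverse-transcribed, and HOXA9 was quantified by SYBR Green real-time PCR. Expression was normalised to GAPDH by the comparative Ct method; mean ± SEM, n = 3, two-tailed Student's t test.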

GAS41 [5] = target: T5, GAS41; assay: Cellular thermal shift assay; format: cell-based; settings: MV4;11 and MOLM13 cells, 20 μM, 5 h, vs DMSO
Procedure, shortened: as §2

MV4;11 cells [6] = assay: Cell growth inhibition assay; format: cell-based, human; settings: compared with MOLM13 (5 and 10 μM), 3 days
ENL protein = target: T9, ENL protein (Homo sapiens, UniProt Q03111); assay: Cellular thermal shift assay; format: cell-based; settings: 20 μM, 5 h
T9 sequence (Q03111 1-559): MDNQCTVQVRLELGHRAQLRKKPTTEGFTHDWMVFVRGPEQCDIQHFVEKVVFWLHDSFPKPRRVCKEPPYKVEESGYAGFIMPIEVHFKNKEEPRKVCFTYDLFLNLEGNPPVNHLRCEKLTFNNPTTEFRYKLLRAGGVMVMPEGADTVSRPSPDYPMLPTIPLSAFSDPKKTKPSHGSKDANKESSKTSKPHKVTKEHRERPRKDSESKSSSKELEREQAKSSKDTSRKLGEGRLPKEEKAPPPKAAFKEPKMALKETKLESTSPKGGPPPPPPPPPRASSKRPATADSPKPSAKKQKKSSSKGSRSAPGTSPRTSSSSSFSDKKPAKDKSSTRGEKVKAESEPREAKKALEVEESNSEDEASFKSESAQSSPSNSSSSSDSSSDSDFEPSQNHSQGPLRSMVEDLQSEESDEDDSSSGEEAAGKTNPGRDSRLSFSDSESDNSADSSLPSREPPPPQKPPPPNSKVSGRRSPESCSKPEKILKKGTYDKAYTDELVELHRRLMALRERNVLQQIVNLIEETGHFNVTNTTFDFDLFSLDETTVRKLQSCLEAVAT
Procedure, shortened: as §2

For `O=C(NCc1cccc(CN2CCC2)c1)c1ccc2nncn2c1` [compound 15, N-(3-(azetidin-1-ylmethyl)benzyl)-[1,2,4]triazolo[4,3-a]pyridine-6-carboxamide], the “inhibition potency compared with parent compound” value (ENL YEATS domain [1]) was “did not result in any increase of potency”.
`O=C(NCc1ccc(CNc2ncc(F)cn2)cc1)c1ccc2nncn2c1` [compound 24, N-(4-(((5-fluoropyrimidin-2-yl)amino)methyl)benzyl)-[1,2,4]triazolo[4,3-a]pyridine-6-carboxamide] was tested, and the “inhibition of YEATS2 binding to acylated histone peptide” value (shortened to “inhibition of YEATS2 binding”) (YEATS2) was “none of these compounds showed notable inhibition”, the “inhibition of ENL binding to H3K9ac” value (ENL; 1 μM compound) was “strongly inhibited” and the “inhibition of AF9 binding to acylated histone peptide” value (“inhibition of AF9 binding” for short) (AF9) was “none of these compounds showed notable inhibition”. The “inhibition of GAS41 binding to acylated histone peptide” value (“inhibition of GAS41 binding” for short) (GAS41 [2]) was “none of these compounds showed notable inhibition”.
`CSc1ccc(CNC(=O)c2ccc3nncn3c2)cc1` [compound 1] was tested, and the “inhibition of YEATS2 binding” value (YEATS2) was “none of these compounds showed notable inhibition”, the “inhibition of YEATS2 YEATS domain (IC50 measurement)” value (YEATS2 YEATS domain) was “no detectable inhibition” and the “inhibition of ENL binding to H3K9ac” value (ENL; 5 μM compound) was “strongly inhibited”. The “inhibition of AF9 binding” value (AF9) was “none of these compounds showed notable inhibition”, the “inhibition of GAS41 binding” value (GAS41 [2]) was “none of these compounds showed notable inhibition” and the “inhibition of GAS41 YEATS domain (IC50 measurement)” value (GAS41 YEATS domain) was “no detectable inhibition”.
For “H3K27cr peptide: histone H3 residues 22–31 with a crotonylation at K27 (TKAARK(Crotonyl(E))SAPA; UniProt P68431 23-32, looked up, fragment) [reference compound]”, the “chemical shift perturbations, exchange regime on the NMR timescale” value (ENL YEATS domain [3]) was “intermediate to fast exchange regime”.
`O=C(NCc1ccc(CN2CCC2)cc1)c1ccc2nncn2c1` [compound 11, N-(4-(azetidin-1-ylmethyl)benzyl)-[1,2,4]triazolo[4,3-a]pyridine-6-carboxamide] was tested, and the “inhibition of YEATS2 binding” value (YEATS2) was “none of these compounds showed notable inhibition”, the “inhibition of ENL binding to H3K9ac” value (ENL; 1 μM compound) was “strongly inhibited” and the “inhibition of AF9 binding” value (AF9) was “none of these compounds showed notable inhibition”. The “inhibition of GAS41 binding” value (GAS41 [2]) was “none of these compounds showed notable inhibition”.
With `CC(NC(=O)c1ccc2nncn2c1)c1ccc(CN2CCC2)cc1` (centres unmarked) [compound 16, N-(1-(4-(azetidin-1-ylmethyl)phenyl)ethyl)-[1,2,4]triazolo[4,3-a]pyridine-6-carboxamide] the “inhibition potency compared with parent compound” value (ENL YEATS domain [1]) was “greatly reduced the inhibition potency”.
`CN(C)Cc1ccc(CNC(=O)c2ccc3nncn3c2)cc1` [compound 7, N-(4-((dimethylamino)methyl)benzyl)-[1,2,4]triazolo[4,3-a]pyridine-6-carboxamide] was tested, and the “response of U2OS cell growth to treatment” value (U2OS cells) was “little or no response”, the “inhibition of YEATS2 binding” value (YEATS2) was “none of these compounds showed notable inhibition” and the “interaction with JQ1 in killing leukemia cells” value (MV4;11 cells [4]) was “synergistic effect”. For the same molecule, the “inhibition of ENL binding to H3K9ac” value (ENL; 5 μM compound) was “strongly inhibited”, the “inhibition of AF9 binding” value (AF9) was “none of these compounds showed notable inhibition” and the “inhibition of GAS41 binding” value (GAS41 [2]) was “none of these compounds showed notable inhibition”. The “interaction with JQ1 in killing leukemia cells” value (MOLM13 cells) was “synergistic effect”, the “thermal stability of AF9 protein (CETSA)” value (AF9 proteins) was “stabilized ENL but not AF9 proteins” and the “chemical shift perturbations, exchange regime on the NMR timescale” value (ENL YEATS domain [3]) was “intermediate to slow exchange regime”. The “Caco-2 permeability” value (Caco-2 cell monolayers) was “comparable to 11”, the “lowest drug concentration effectively suppressing HOXA9 gene expression” value (HOXA9 gene expression) was 2.5 µM and the “thermal stability of GAS41 protein (CETSA)” value (GAS41 [5]) was “little or no difference”. The “inhibition of MV4;11 cell growth” value (MV4;11 cells [6]) was “about double amounts of the compound were needed to achieve similar levels of inhibition”, the “thermal stability of ENL protein (CETSA)” value (ENL protein; HeLa cells) was “stabilized ENL” and the “thermal stability of ENL protein (CETSA)” value (ENL protein; MV4;11 and MOLM13 cells, vs DMSO) was “bound and stabilized ENL proteins”.
